Data from article PMC9187044 (Environmental Toxicology and Chemistry, 2021).
“Also recorded” adds a separate entry of the source. Like-named read-outs stand apart in the source and are kept apart here.

Key:
[1] = human liver microsomes; ref Seguin et al., 2019; cited from earlier work
[2] = In vitro half-life with human liver microsomes; assay type: in vitro ADME
[3] = Rainbow trout liver S9 substrate depletion assay; assay type: in vitro ADME, rainbow trout (Oncorhynchus mykiss); settings: for Depletion / biotransformation in RT-S9 assay (in words): active RT-S9, tested individually, up to 2 h
[4] = Baseline equilibrium BCF predicted from DMLW and phospholipid content; design: species or system fish; settings: fML of 1%
[5] = ref Chen et al., 2016, cited from earlier work; for CLint,in vivo: RT-S9
[6] = RT-S9 substrate depletion assay, cationic surfactants tested as mixtures of six; assay type: in vitro ADME, rainbow trout (Oncorhynchus mykiss); settings: for Clearance rate in mixture compared with single-compound assay (in words): Mixture 1; for CLint,in vivo lower in mixture than tested individually: Mixture 2
[7] = 14C-labeled, 1.1 × 10^6 cells/ml, by 2.5 h; ref Bernhard et al., 2006; cited from earlier work
[8] = N-demethylation metabolite formation in RT-S9 assay; assay type: in vitro ADME, rainbow trout (Oncorhynchus mykiss); settings: for 1° alkylamine product present at last time point as % of removed parent: 120 min; for Time of peak concentration of 2° alkylamine metabolite: 2-h RT-S9 assay
In short: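 Trout liver S9 (2 mg/ml protein) with 2 mM NADPH, 2 mM UDPGA, 0.1 mM PAPS, 5 mM GSH and alamethicin, pH 7.8, 11 °C; substrate starts at about 1.0 µM. Sampled at 0, 20, 40, 60, 90 and 120 min and quenched in ice-cold acetonitrile. N-demethylated products scanned by LC–MS/MS and quantified against external standards. Metabolite mass divided by parent mass removed at the same time point.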

[9] = Cofactor-limited depletion of T12 in RT-S9 assay; assay type: in vitro ADME, rainbow trout (Oncorhynchus mykiss)
In short: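 Pooled liver S9 from five trout, 2 mg/ml protein, in 100 mM PPBS pH 7.8 with 10 μg/ml alamethicin, at 11 °C; substrate starts at about 1.0 µM. Duplicate six-sample time series over 60 min, either with no added cofactors, NADPH (2 mM) alone, NADPH plus UDPGA (2 mM), GSH (5 mM) or PAPS (0.1 mM), or all cofactors. Parent and N-demethyl product measured by LC–MS/MS.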

## CCCCCCCCCC[N+](C)(C)Cc1ccccc1.[Cl-] [BAC10]
[1]
  In vitro half-life: 1 min

## CCCCCCCCCCCC[N+](C)(C)Cc1ccccc1 [BAC12, Benzyldimethyldodecylammonium chloride]
[1]
  In vitro half-life: 3 min
[2]; HLM vs present study RT-S9
  HLM CLint,in vitro faster than RT-S9 CLint,in vitro: approximately 100 times
[2]; from half-life of ref Seguin et al., 2019
  CLint,in vitro corresponding to HLM half-life: 13.86 ml h^–1 mg protein^–1
[3]; RT-S9, present study, tested individually
  CLint,in vitro: 0.14 ml h^–1 mg protein^–1
[3]
  Depletion / biotransformation in RT-S9 assay (in words): significant depletion

## CCCCCCCCCCCCCC[N+](C)(C)Cc1ccccc1.[Cl-] [BAC14, Benzyldimethyltetradecylammonium chloride]
[3]
  Depletion / biotransformation in RT-S9 assay (in words): No significant depletion

## CCCCCCCCCCCCCCCC[N+](C)(C)Cc1ccccc1 [BAC16]
[1]
  In vitro half-life: 15 min

## CCCCCCCCCC[N+](C)(C)CCCCCCCCCC [DDAC, didecyldimethylammonium chloride]
[4]
  Factor by which BCFbaseline estimate exceeds empirical BCF or BAF: 420

## CCCCCCCCN [P8]
[5]
  Depletion / biotransformation in RT-S9 (in words): no significant depletion

## CCCCCCCCCN [P9, Nonylamine]
[6]
  Clearance rate in mixture compared with single-compound assay (in words): not significantly different

## CCCCCCCCCCCCN [P12, Dodecylamine]
[5]
  CLint,in vivo: 37 ml h^–1 g liver^–1
[3]
  Depletion / biotransformation in RT-S9 assay (in words): No significant depletion

## CCCCCCCCCCCC(=O)OCCN [P12‐Ac, 2-aminoethyl laurate]
[3]; RT-S9 assay
  Clearance rate relative to alkylamine analog P12: 10 times higher

## CCCCCCCCCCCCCN [P13, Tridecylamine]
[4]
  Factor by which BCFbaseline estimate exceeds empirical BCF or BAF: 10
  Predicted BCFbaseline: 14,000 L kg^–1

## CCCCCCCCCCCCCCN [P14, Tetradecylamine]
[3]
  Depletion / biotransformation in RT-S9 assay (in words): No significant depletion

## CCCCCCCCCCCCCCCCN [P16, Hexadecylamine]
[7]
  Concentration remaining, % of starting value: 56.0 ± 1.3%
[4]
  Factor by which BCFbaseline estimate exceeds empirical BCF or BAF: 70
[3]
  Depletion / biotransformation in RT-S9 assay (in words): No significant depletion; also recorded: no detectable biotransformation

## CCCCCCCC[N+](C)(C)C.[Cl-] [Q8]
[5]
  Depletion / biotransformation in RT-S9 (in words): identical result

## CCCCCCCCCC[N+](C)(C)C.[Br-] [Q10, N,N,N-Trimethyldecylammonium bromide]
[3]
  Depletion / biotransformation in RT-S9 assay (in words): no significant biotransformation

## CCCCCCCCCCCC[N+](C)(C)C.[Cl-] [Q12]
[5]
  Depletion / biotransformation in RT-S9 (in words): identical result

## CCCCCCCCCCCCCC[N+](C)(C)C.[Cl-] [Q14, N,N,N-Trimethyltetradecylammonium chloride]
[4]
  Factor by which BCFbaseline estimate exceeds empirical BCF or BAF: 33
[3]
  Depletion / biotransformation in RT-S9 assay (in words): no significant biotransformation

## CCCCCCCCCCCCCCCC[N+](C)(C)C.[Cl-] [Q16, N,N,N-Trimethylhexadecylammonium chloride]
[3]
  Depletion / biotransformation in RT-S9 assay (in words): no significant biotransformation

## CCCCCCCCNC [S8]
[5]
  Depletion / biotransformation in RT-S9 (in words): negligible depletion

## CCCCCCCCCCNC [S10, N-Methyldecylamine]
[8]
  1° alkylamine product present at last time point as % of removed parent: 10%

## CCCCCCCCCCCCNC [S12, N-Methyldodecylamine]
[5]
  CLint,in vivo: 162 ml h^–1 g liver^–1
[6]
  CLint,in vivo lower in mixture than tested individually: 50%
[8]
  1° alkylamine product present at last time point as % of removed parent: 25%

## CCCCCCCCCCCCCCCCNC [S16, N-Methylhexadecylamine]
[4]
  Factor by which BCFbaseline estimate exceeds empirical BCF or BAF: 49
[6]
  CLint,in vivo lower in mixture than tested individually: 70%
[8]
  1° alkylamine product present at last time point as % of removed parent: 55%

## CCCCCCCCN(C)C [T8, N,N-Dimethyloctylamine]
[5]
  CLint,in vivo: 184 ml h^–1 g liver^–1

## CCCCCCCCCN(C)C [T9, N,N-Dimethylnonylamine]
[6]
  CLint,in vivo lower in mixture than tested individually: 43%
[3]
  Depletion / biotransformation in RT-S9 assay (in words): reduced below the limit of quantitation

## CCCCCCCCCCN(C)C [T10, N,N-Dimethyldecylamine]
[6]
  Clearance rate in mixture compared with single-compound assay (in words): not significantly different
[8]
  Time of peak concentration of 2° alkylamine metabolite: 20 min
[3]
  Depletion / biotransformation in RT-S9 assay (in words): reduced below the limit of quantitation

## CCCCCCCCCCCCN(C)C [T12, N,N-Dimethyldodecylamine]
[9]; RT-S9 with only NADPH added
  CLint,in vivo: 224 ml h^–1 g liver^–1
[9]; UDPGA or GSH in combination with NADPH, vs NADPH only
  Clearance (in words): did not result in increased clearance
[9]; active RT-S9, no added cofactors
  Depletion (in words): no significant depletion
[5]
  CLint,in vivo: 472 ml h^–1 g liver^–1
[3]
  Depletion / biotransformation in RT-S9 assay (in words): reduced below the limit of quantitation

## CCCCCCCCCCCCCN(C)C [T13, N,N-Dimethyltridecylamine]
[6]
  Clearance rate in mixture compared with single-compound assay (in words): not significantly different

## CCCCCCCCCCCCCCN(C)C [T14, N,N-Dimethyltetradecylamine]
[4]
  Factor by which BCFbaseline estimate exceeds empirical BCF or BAF: 3.1

## CCCCCCCCCCCCCCCCN(C)C [T16, N,N-Dimethylhexadecylamine]
[4]
  Factor by which BCFbaseline estimate exceeds empirical BCF or BAF: 42
[8]
  Time of peak concentration of 2° alkylamine metabolite: 120 min

## CCCCCCCCCCCCCCCCCCN(C)C [T18, N,N‐dimethyloctadecylamine]
[4]
  Factor by which BCFbaseline estimate exceeds empirical BCF or BAF: 128
